According to ChEMBL document CHEMBL2424622, “Development of amino-pyrimidine inhibitors of c-Jun N-terminal kinase (JNK): kinase profiling guided optimization of a 1,2,3-benzotriazole lead” (Bioorg Med Chem Lett, 2013):

How the values were obtained:
[1] = target: Wee1-like protein kinase (Homo sapiens) (UniProt P30291); experiment: Competitive binding affinity to WEE1 (unknown origin) at 10 uM in presence of ATP relative to control
[2] = target: T1, Serine/threonine-protein kinase DCLK1 (Homo sapiens) (UniProt O15075); experiment: Competitive binding affinity to DCAMKL1 (unknown origin) at 10 uM in presence of ATP relative to control
T1 sequence (whole entry): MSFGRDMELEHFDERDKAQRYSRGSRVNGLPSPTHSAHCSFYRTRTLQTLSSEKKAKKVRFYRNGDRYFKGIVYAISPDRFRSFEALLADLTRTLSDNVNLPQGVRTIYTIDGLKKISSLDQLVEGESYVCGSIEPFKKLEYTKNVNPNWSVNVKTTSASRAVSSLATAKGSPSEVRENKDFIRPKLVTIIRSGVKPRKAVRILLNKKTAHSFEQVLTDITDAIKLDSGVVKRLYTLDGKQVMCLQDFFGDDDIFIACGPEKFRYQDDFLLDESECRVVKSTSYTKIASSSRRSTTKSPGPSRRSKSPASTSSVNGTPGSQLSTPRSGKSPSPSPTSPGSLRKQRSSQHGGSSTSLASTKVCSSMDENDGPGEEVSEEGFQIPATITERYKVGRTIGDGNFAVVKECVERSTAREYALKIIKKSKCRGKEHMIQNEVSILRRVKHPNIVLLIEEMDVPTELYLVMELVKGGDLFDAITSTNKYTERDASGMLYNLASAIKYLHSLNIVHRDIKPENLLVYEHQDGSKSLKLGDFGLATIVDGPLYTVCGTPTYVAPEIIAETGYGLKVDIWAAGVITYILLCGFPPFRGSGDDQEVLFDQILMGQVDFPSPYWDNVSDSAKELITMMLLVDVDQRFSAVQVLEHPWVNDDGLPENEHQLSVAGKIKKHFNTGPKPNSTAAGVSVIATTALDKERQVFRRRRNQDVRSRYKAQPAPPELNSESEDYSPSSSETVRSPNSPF

[3] = target: T2, Serine/threonine-protein kinase BRSK1 (Homo sapiens) (UniProt Q8TDC3); experiment: Competitive binding affinity to BRSK1 (unknown origin) at 10 uM in presence of ATP relative to control
T2 sequence (whole entry): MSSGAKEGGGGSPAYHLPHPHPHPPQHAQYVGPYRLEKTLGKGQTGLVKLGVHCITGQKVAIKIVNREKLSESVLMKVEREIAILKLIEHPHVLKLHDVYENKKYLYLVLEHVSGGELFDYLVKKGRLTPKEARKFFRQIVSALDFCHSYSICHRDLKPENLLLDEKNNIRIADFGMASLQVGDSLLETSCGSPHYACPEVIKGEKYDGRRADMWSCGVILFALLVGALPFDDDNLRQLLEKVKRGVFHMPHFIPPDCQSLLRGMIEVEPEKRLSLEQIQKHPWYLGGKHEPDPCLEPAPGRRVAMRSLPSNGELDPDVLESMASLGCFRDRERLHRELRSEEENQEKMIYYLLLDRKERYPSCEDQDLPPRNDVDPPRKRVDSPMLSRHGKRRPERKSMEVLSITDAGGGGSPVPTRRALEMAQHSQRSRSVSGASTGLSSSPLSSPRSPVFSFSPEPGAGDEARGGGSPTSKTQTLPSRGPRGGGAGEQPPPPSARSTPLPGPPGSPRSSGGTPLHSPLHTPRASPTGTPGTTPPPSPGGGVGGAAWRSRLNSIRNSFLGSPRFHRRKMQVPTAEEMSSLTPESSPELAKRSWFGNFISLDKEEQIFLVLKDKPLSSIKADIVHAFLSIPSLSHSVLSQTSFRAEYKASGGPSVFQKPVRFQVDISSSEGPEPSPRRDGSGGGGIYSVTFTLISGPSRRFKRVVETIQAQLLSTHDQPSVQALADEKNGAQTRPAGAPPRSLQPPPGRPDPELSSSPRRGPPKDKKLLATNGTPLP

[4] = target: T3, Dual specificity mitogen-activated protein kinase kinase 3 (Homo sapiens) (UniProt P46734); experiment: Competitive binding affinity to MEK3 (unknown origin) at 10 uM in presence of ATP relative to control
T3 sequence (whole entry): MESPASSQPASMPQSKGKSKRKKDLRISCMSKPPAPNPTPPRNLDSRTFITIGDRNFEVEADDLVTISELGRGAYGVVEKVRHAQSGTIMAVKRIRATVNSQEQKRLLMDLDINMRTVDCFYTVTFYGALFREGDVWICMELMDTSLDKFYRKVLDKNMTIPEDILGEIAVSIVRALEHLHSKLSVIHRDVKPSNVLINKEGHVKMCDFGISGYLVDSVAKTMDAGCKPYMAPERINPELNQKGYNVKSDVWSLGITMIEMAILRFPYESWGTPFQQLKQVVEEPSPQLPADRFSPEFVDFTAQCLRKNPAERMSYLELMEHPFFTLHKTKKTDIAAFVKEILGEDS

[5] = target: T4, Mitogen-activated protein kinase 15 (Homo sapiens) (UniProt Q8TD08); experiment: Competitive binding affinity to ERK8 (unknown origin) at 10 uM in presence of ATP relative to control
T4 sequence (whole entry): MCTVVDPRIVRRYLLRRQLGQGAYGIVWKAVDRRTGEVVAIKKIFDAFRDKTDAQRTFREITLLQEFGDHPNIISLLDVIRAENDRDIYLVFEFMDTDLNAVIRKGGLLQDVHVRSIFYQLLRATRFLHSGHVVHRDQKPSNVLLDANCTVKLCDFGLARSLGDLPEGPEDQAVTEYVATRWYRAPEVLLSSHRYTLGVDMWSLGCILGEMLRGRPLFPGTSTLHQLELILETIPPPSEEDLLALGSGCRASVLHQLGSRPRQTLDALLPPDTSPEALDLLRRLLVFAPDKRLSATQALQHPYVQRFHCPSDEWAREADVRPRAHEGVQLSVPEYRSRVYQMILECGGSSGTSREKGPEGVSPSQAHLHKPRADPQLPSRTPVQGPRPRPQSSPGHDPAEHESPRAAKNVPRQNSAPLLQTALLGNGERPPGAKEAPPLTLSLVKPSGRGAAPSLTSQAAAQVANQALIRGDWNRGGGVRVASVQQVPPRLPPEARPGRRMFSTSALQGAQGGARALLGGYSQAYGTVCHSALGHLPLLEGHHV

Homo sapiens = species: Homo sapiens; experiment: Competitive binding affinity to EGFR E746 to A750 deletion mutant (unknown origin) at 10 uM in presence of ATP relative to control
Outline: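 Screened at 10 µM in an in vitro ATP-site competition binding assay across a diverse panel of 128 kinases, with this kinase as one panel member. Readout is binding relative to control.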

Wee1-like protein kinase (Homo sapiens), sequence (P30291 whole entry, looked up): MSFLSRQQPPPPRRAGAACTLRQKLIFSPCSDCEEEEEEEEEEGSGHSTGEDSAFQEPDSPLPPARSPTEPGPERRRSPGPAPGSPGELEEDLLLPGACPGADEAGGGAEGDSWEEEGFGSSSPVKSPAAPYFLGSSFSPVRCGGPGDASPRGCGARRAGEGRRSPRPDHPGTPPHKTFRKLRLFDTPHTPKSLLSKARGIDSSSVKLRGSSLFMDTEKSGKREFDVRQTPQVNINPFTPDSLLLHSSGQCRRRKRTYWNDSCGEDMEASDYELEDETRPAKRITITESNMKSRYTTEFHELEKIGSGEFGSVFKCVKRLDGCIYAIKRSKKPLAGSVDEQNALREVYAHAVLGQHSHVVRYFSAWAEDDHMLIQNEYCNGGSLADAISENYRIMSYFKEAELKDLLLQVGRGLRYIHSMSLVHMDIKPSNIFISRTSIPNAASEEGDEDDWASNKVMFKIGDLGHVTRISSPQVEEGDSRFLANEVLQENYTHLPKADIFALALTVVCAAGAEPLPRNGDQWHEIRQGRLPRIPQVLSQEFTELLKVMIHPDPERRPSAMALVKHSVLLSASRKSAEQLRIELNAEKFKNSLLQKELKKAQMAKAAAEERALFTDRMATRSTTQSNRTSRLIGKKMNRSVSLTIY

inhibition [1] [%]	inhibition [2] [%]	inhibition [3] [%]	inhibition [4] [%]	inhibition (Homo sapiens) [%]	Structure (SMILES)	inhibition [5] [%]
< 50	< 50	< 50	95	99	O[C@H]1CC[C@H](Nc2nccc(-n3ncc4ccccc43)n2)CC1	97
< 50	< 50	< 50	93	< 50	O[C@H]1CC[C@H](Nc2nccc(-n3ccc4ccccc43)n2)CC1	91
–	–	–	–	–	CS(=O)(=O)CCCOc1cccc2c1ccn2-c1ccnc(N[C@H]2CC[C@H](C(=O)N3CCC(O)CC3)CC2)n1	> 85
–	–	–	–	< 50	O[C@H]1CC[C@H](Nc2nccc(-c3n[nH]c4ccccc34)n2)CC1	–
< 50	66	< 50	97	< 50	O[C@H]1CC[C@H](Nc2nccc(-n3nnc4ccccc43)n2)CC1	99
